Measurements taken from ChEMBL document CHEMBL3112485, “7-Chloroquinolinotriazoles: synthesis by the azide-alkyne cycloaddition click chemistry, antimalarial activity, cytotoxicity and SAR studies” (Eur J Med Chem, 2014).

Columns and labels:
Plasmodium falciparum = experiment: Antimalarial activity against chloroquine-resistant and mefloquine-sensitive Plasmodium falciparum W2 infected in human erythrocytes after 48 hrs by HRP2-ELISA; type: functional, organism-based; details: W2, 48 h
In short: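 Ring-stage cultures sorbitol-synchronized; RBC suspension at 0.05% parasitemia, 1.5% hematocrit in RPMI with 10% human plasma, exposed to serial compound concentrations 48 h. Background wells harvested at 24 h and subtracted. Freeze-thaw lysis, then anti-HRP2 sandwich ELISA with TMB, absorbance 450 nm. IC50 from sigmoidal dose-response versus drug-free and standard-drug controls; triplicate per concentration, experiments in duplicate.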

[1] = Cytotoxicity against human HepG2 cells after 24 hrs by MTT assay; type: cell-based
[2] = Selectivity index, ratio of CC50 for human HepG2 cells to IC50 for chloroquine-resistant and mefloquine-sensitive Plasmodium falciparum W2; type: functional

Compound | IC50 (Plasmodium falciparum; read-out: IC50) [µM] | CC50 at 24 h [1] [µM] | Ratio CC50/IC50 [2] | IC50 (Plasmodium falciparum; read-out: pIC50 (converted)) [µM]
CC(C)(C)c1ccc(C(=O)OCCCc2cn(-c3ccnc4cc(Cl)ccc34)nn2)cc1 | > 112 | > 2230 | <20 | –
Fc1ccc(-c2cn(-c3ccnc4cc(Cl)ccc34)nn2)cc1 | > 154 | > 3090 | <20 | –
CCc1ccccc1C(=O)OCc1cn(-c2ccnc3cc(Cl)ccc23)nn1 | > 128 | > 2550 | <20 | –
COc1ccc2cc(-c3cn(-c4ccnc5cc(Cl)ccc45)nn3)ccc2c1 | > 129 | > 2590 | <20 | –
CCN(CC)Cc1cn(-c2ccnc3cc(Cl)ccc23)nn1 | > 166 | 1850 | <11.2 | –
Clc1ccc2c(-n3cc(CN4CCCCC4)nn3)ccnc2c1 | > 153 | 1110 | <7.2 | –
COc1ccc(C(=O)OCc2cn(-c3ccnc4cc(Cl)ccc34)nn2)cc1 | > 127 | 303 | <2.4 | –
CC(C)(O)c1cn(-c2ccnc3cc(Cl)ccc23)nn1 | 90.3 | 442 | 4.9 | –
Clc1ccc2c(-n3cc(CN4CCOCC4)nn3)ccnc2c1 | > 152 | > 3040 | <20 | –
O=C(OCc1cn(-c2ccnc3cc(Cl)ccc23)nn1)c1ccc(Cl)cc1 | 22.5 | 484 | 21.5 | 22.9
COc1c(F)c(F)cc(C(=O)OCc2cn(-c3ccnc4cc(Cl)ccc34)nn2)c1F | > 112 | > 2230 | <20 | –
Cc1ccc(-c2cn(-c3ccnc4cc(Cl)ccc34)nn2)cc1 | > 156 | 352 | <2.2 | –
OC1CCN(Cc2cn(-c3ccnc4cc(Cl)ccc34)nn2)CC1 | 40.9 | 930 | 22.7 | 40.7
O=C(OCCCc1cn(-c2ccnc3cc(Cl)ccc23)nn1)c1ccc(C(F)(F)F)cc1 | > 109 | > 2170 | <20 | –
CCN(CC)CCCC(C)Nc1ccnc2cc(Cl)ccc12 (configuration not stated) [CHLOROQUINE] | – | 810 | – | –
CN(C)Cc1cn(-c2ccnc3cc(Cl)ccc23)nn1 | 27.4 | 1850 | 67.5 | 26.9
Clc1ccc2c(-n3cc(C4CCCCC4)nn3)ccnc2c1 | > 80 | > 3200 | <40 | –
Cc1ccc(C(=O)OCCCc2cn(-c3ccnc4cc(Cl)ccc34)nn2)cc1 | > 123 | > 2460 | <20 | –
COc1ccc(C(=O)OCCCc2cn(-c3ccnc4cc(Cl)ccc34)nn2)cc1 | > 113 | 347 | <3 | –
CN(C)c1ccc(-c2cn(-c3ccnc4cc(Cl)ccc34)nn2)cc1 | 40.3 | > 2860 | >71.1 | 39.8
OCCCc1cn(-c2ccnc3cc(Cl)ccc23)nn1 | 9.6 | 151 | 15.7 | 10
CCc1ccc(C(=O)OCc2cn(-c3ccnc4cc(Cl)ccc34)nn2)cc1 | > 128 | > 2550 | <20 | –
CCc1ccc(C(=O)OCCCc2cn(-c3ccnc4cc(Cl)ccc34)nn2)cc1 | > 119 | > 2550 | <21.4 | –
CC(C)(C)c1ccc(C(=O)OCc2cn(-c3ccnc4cc(Cl)ccc34)nn2)cc1 | > 119 | > 2380 | <20 | –
O=C(OCCCc1cn(-c2ccnc3cc(Cl)ccc23)nn1)c1ccccc1 | > 128 | 1200 | <9.4 | –
O=C(OCc1cn(-c2ccnc3cc(Cl)ccc23)nn1)c1ccc(C(F)(F)F)cc1 | > 116 | 1070 | <9.2 | –
O=C(OCc1cn(-c2ccnc3cc(Cl)ccc23)nn1)c1ccccc1 | > 137 | > 2750 | <20 | –
Clc1ccc2c(-n3cc(-c4ccccc4)nn3)ccnc2c1 | > 80 | 574 | <7.2 | –
